Compound activity: PubChem BioAssay, several laboratories
Many of the other results were omitted from the sample, so hits are more common in it than they were.
T cruzi repl: blocks replication of Trypanosoma cruzi; T. cruzi beta-gal in NIH3T3, luminescence, 90 h; inhibition, % (test concentration not listed); 1.4% of 300,000 active; AID 1885;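 active means mean inhibition across valid replicates above about 55%, limit read from the data; inconclusive means mean below that limit but half or more replicates reach it; inactive means mean below it, under half of replicates reach it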;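 further: signal also drops with host cell toxicity which is not excluded here; 0% = plate median of DMSO wells and 100% = zero luminescence signal; higher percent means less beta-gal luminescence so fewer parasites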
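System – NIH/3T3 host cells with β-galactosidase reporter T. cruzi · Doses – single 50 nL compound addition per well in DMSO · Reagent – 5000 T. cruzi trypomastigotes/well · Medium – Low-serum DMEM with 2% FBS · Timing – ≥90 h infection period, 3 h prior cell attachment · Evaluation – parasite load inhibition, % · Technique – GalScreen luminescence, 60 min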
PolyA inhibitor: inhibitors of polyadenylation in S. cerevisiae | S. cerevisiae SKY197-pL101 polyadenylation reporter, beta-gal luminescence; efflux-impaired pdr1/pdr3 knockout yeast; score 100 = 6 SD above DMSO | activity score, % at 12 µM | 0.02% of 300,000 active;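 active means lowest replicate activity score at least 50, where 100 means six control SD above control mean; inconclusive means lowest score under 50 but half or more replicates reach 50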;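 further: yeast exposed to compound for 9 h at 30 °C; higher score means more reporter readthrough which indicates perturbed polyadenylation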
Lmaj promast: Leishmania major promastigote growth inhibition | Leishmania major promastigotes, resazurin fluorescence viability | inhibition, % at 10 µM | 9% of 200,000 active; in the data active means inhibition above about 50%;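 further: promastigotes grown with compound for 44 hours at 28 °C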
NALP1 yeast inh: NALP1 inhibition; S. cerevisiae NALP1/ASC/caspase-1 growth, X-gal OD620, 72 h; inhibition, % at 10 µM; 0.61% of 280,000 active; AID 2071; in the data active means inhibition mostly above about 24%, no sharp cut-off; inactive means mostly below about 32%
Calb FLC: C. albicans growth modulation with fluconazole; C. albicans CaCi-2 + fluconazole, Alamar Blue growth, 48 h; growth inhibition, % (test concentration not listed); 0.57% of 300,000 active; AID 1979;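 active means growth inhibition above about 58% in most replicates, limit read from the data, passing the limit was not always enough; inconclusive means exactly half the replicates above a set limit; inactive means most replicates below a set limit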;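 further: all wells also contain fluconazole at 8 µg/ml as a sub-toxic cotreatment; 0% = median of DMSO wells and 100% = median of geldanamycin control wells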
NALP3 yeast inh: blocks the NALP3 inflammasome reconstituted in yeast | Yeast reconstituted NLRP3/ASC/caspase-1, beta-gal luminescence, 24 h | inhibition, % at 10 µM | 0.39% of 330,000 active | AID 2825;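 active means inhibition of 50% or more; inactive means inhibition below 50%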;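 further: plate controls were induced DMSO wells for no effect and uninduced yeast grown without galactose for full effect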
Active calls of the source: *; ? = inconclusive; nt = no result given.

SMILES	T cruzi repl	PolyA inhibitor	Lmaj promast	NALP1 yeast inh	Calb FLC	NALP3 yeast inh
CCOC(=O)Cc1csc(NC(=O)c2ccc3ccccc3n2)n1	-7.0	14.5	nt	-11.8	-11.3	-19.1
O=C1/C(=C\c2ccco2)SC(=S)N1C1CCS(=O)(=O)C1 (stereo not given)	nt	11.1	nt	27.2	9.9	21.0
COc1ccc(C2c3ccc(O)cc3Oc3ncn(Cc4ccco4)c(=N)c32)cc1 (stereo not given)	49.7	-9.7	nt	nt	1.4	12.7
CCN(CC)c1ccc(S(=O)(=O)N2CCCCC2)cc1NC(=O)C1CSC2(C)CCC(=O)N12 (stereo not given)	nt	nt	nt	nt	nt	8.7
O=C(CSc1ccc(Cl)cc1)OCC(=O)N1CCN(c2ccccc2)CC1	nt	nt	nt	nt	nt	-2.4
CCOc1ccc(/C=C2\C(=O)c3ccccc3OC2c2ccccc2)cc1 (stereo not given)	8.0	-8.4	21.6	27.5*	?	21.9
COc1ccc(/C=C/C(=O)c2ccc(O)cc2)cc1COc1ccc(F)cc1	-3.6	-3.8	97.2*	-7.2	19.3	-10.7
CC(C)Nc1ccc(Nc2ccnc3cc4ccccc4cc23)cc1	57.8*	26.5	nt	7.4	-0.5	22.9
Cn1cnnc1SCC(=O)Nc1nc(-c2ccccc2)cs1	-16.8	-0.5	6.6	-0.8	?	21.2
O=[N+]([O-])c1ccc(Nc2c3ccccc3nc3ccccc23)cc1	3.0	-27.1	56.7*	-7.6	5.6	19.2
CC1CCc2nc3ccccc3c(C(=O)OCC(=O)N3CCc4ccccc43)c2C1 (stereo not given)	43.4	2.1	4.1	-19.3	2.3	13.4
OCCN=Cc1c(O)[nH]c2ccccc12	-7.8	-12.9	-2.3	-4.9	-4.8	3.3
CC1(C)CC(NC(=O)c2ccncc2)CC(C)(C)N1O	-13.7	23.0	-6.4	19.3	-4.6	4.9
CC(=O)c1ccc(N(C(=O)Cc2c[nH]c3ccccc23)C(C(=O)NC2CCCCC2)c2cccs2)cc1 (stereo not given)	31.2	28.3	6.3	-0.6	32.5	-1.4
COc1cccc(N2C(C(C)=O)=NN(c3ccccc3)C2c2ccc(N3CCOCC3)cc2)c1 (stereo not given)	76.6*	-2.7	18.8	8.8	-26.5	7.3
CCN(CC)c1ccc(/C=N/NC(=S)NC)c(O)c1	49.7	-15.2	83.3*	3.7	16.4	40.3
CC(C)(C)c1ccc(/C=C/C(=O)c2ccc(NC3=NCCCS3)cc2)cc1	57.5*	nt	100.4*	46.8	nt	8.0
Cc1c(NC(=O)c2ncn[nH]2)cccc1-c1nc2ccccc2s1	-7.7	7.3	100.4*	16.4	-5.6	-3.8
CCc1ccccc1OCCCCN1CCCCC1	25.8	-22.2	nt	1.5	-28.3	15.8
C[C@@H](C(=O)NNC(=O)c1ccc(Cl)cc1)N1C(=O)C2CC=CCC2C1=O (stereo not given in full)	nt	nt	nt	nt	nt	4.1
Cc1ccc(S(=O)(=O)Nc2ccccc2C(=O)Nc2nc(-c3ccc(F)cc3)cs2)cc1	-6.4	-29.9	54.0*	29.6	-1.6	25.0
CC(NC(=O)COC(=O)Cc1ccccc1[N+](=O)[O-])c1ccccc1 (stereo not given)	-1.5	15.7	60.2*	27.6	19.3	6.9
CCOc1ccc(NC(=O)COC(=O)CCN2C(=O)C3CC=CCC3C2=O)cc1OCC (stereo not given)	nt	nt	nt	nt	nt	10.6
Cc1cc(Cl)ccc1OCCCC(=O)N/N=C/c1cccc([N+](=O)[O-])c1	-7.2	16.4	0.3	nt	-11.3	6.8
CC(NC(=O)C(=O)N1CCOCC1)C(c1cccs1)N1CCN(c2ccc(F)cc2)CC1 (stereo not given)	-26.0	10.5	nt	-20.9	-9.6	1.8
SMILES	T cruzi repl	PolyA inhibitor	Lmaj promast	NALP1 yeast inh	Calb FLC	NALP3 yeast inh
Cc1ccc(C(C(=O)NC2CCCCC2)N(C(=O)Cc2c[nH]c3ccccc23)c2ccccc2)o1 (stereo not given)	55.6*	-7.3	18.0	11.7	-17.5	4.8
Cc1ccc(NC(=S)NCc2ccco2)c(C)c1	-1.1	-4.8	nt	nt	-3.1	6.6
N#CCCn1nc(-c2ccccc2)cc1Nc1ccccc1NC(=O)C(F)(F)F	-0.6	12.1	14.2	24.8	-5.2	3.6
O=C1[C@H]2[C@@H](C(=O)N1c1cccc3ccccc13)C1(C(=O)c3ccccc3C1=O)N1CCC[C@@H]21	-27.2	11.1	3.4	11.7	24.4	3.6
OCCN1CCN(CCCN2c3ccccc3Sc3ccc(C(F)(F)F)cc32)CC1	17.6	-17.9	86.7*	30.6	nt	34.7
O=C(c1cc2nc(-c3ccc(F)cc3)cc(C(F)(F)F)n2n1)N1CCCCC1c1cccnc1 (stereo not given)	94.9*	0.3	96.2*	-1.2	22.3	6.7
C[C@H](NC(=O)c1ccccc1Cl)C(=O)OC(C(=O)Nc1cc(C(F)(F)F)ccc1Cl)c1ccccc1 (stereo not given in full)	-7.1	-4.4	2.9	35.4*	-16.6	7.0
O=C1NC2(CCCCC2)NN1c1ccccc1	4.6	-1.4	47.6	20.4	-32.5	15.4
FC(F)(F)c1ccccc1CN1CCCC(N2CCN(c3ccccc3)CC2)C1 (stereo not given)	44.8	14.6	nt	34.1	-8.3	27.3
CCn1cc(C(=O)OCC(=O)c2cc(C)n(-c3ccccc3)c2C)c(=O)c2ccc(C)nc21	17.4	-1.8	-3.9	19.7	39.2	5.6
COc1ccc(/C(N)=N/OC(=O)c2ccc3c(c2)OCO3)cc1OC	57.2*	7.2	8.7	-3.7	9.7	10.2
Cc1nn(-c2ccccc2)c(Cl)c1/C=C1\SC(=S)N(C)C1=O	-17.4	-6.0	53.3*	28.3	-20.4	6.1
CCOC(=O)C1CCN(C(=O)c2cnn3c(C)cc(C)nc23)CC1	6.9	18.6	-1.7	-15.0	-11.2	-1.4
CCNCCOC(c1ccccc1)c1ccccc1	-22.2	5.1	6.0	-3.6	-0.5	12.3
Cc1c(N=C2C=CC(=O)c3ccccc32)c(=O)n(-c2ccccc2)n1C	6.2	-9.0	100.6*	25.0	58.6	nt
CN(C(=O)c1ccccc1Cl)c1ccccc1C(=O)NCCc1ccccc1	11.3	-1.5	nt	10.4	0.2	5.6
Cc1cc(C)c2[nH]c(=O)c(C(c3nnnn3C(C)(C)C)N(Cc3ccco3)CC3CCCO3)cc2c1 (stereo not given)	0.8	-4.0	44.8	38.0*	18.7	4.4
O=S(=O)(Cc1ccccc1)NCC1CCCN(Cc2ccc3nonc3c2)C1 (stereo not given)	46.4	3.1	92.5*	5.3	-4.0	3.2
Cc1ccc(/C=N/N2CCN(c3ccncc3S(=O)(=O)N3CCCCC3)CC2)cc1	14.4	-19.5	67.0*	-14.3	-10.7	3.6
Cc1ccc(S(=O)(=O)N2[C@@H](c3ccc(F)cc3)C(C(=O)O)=CC[C@H]2c2cccs2)cc1	nt	nt	nt	nt	nt	2.3
Cc1noc(NS(=O)(=O)c2ccc(NC(=O)CSc3nnc4c(n3)[nH]c3ccccc34)cc2)c1C	1.5	-0.2	56.6*	22.3	2.8	-3.9
CCN(CC)CCN1C(=O)C(=O)/C(=C(/O)c2ccc(S(=O)(=O)N3CCOCC3)cc2)C1c1ccc(Cl)cc1 (stereo not given)	10.2	-5.3	nt	9.5	-6.1	24.2
